Sampled rows, rich in hits. Any-hit rate of the full collection: about 4.1%.
MEKK2wt PB1 HTS – raises or lowers MEK5 binding to wildtype human MEKK2 PB1 domain. Q9Y2U5. bead flow cytometry, Alexa488-MEK5 binding to MEKK2 WT; actives lie on both sides. binding response (% of control), % at 10 µM. actives 1.1% (n = 290,000). AID 1531; in the data active = binding response below about 67% or above about 130%
MEKK2mut PB1 HTS – signal of MEK5 binding to mutant human MEKK2 PB1 domain. bead flow cytometry, Alexa488-MEK5 binding to MEKK2 mutant. actives 0.35% (n = 290,000). percent response, % at 10 µM; in the data active = percent response above about 24%, passing the limit was not always enough
HCV NS3 hel inh – HCV NS3 helicase inhibition; NS3 helicase DNA unwinding, Cy5 molecular beacon fluorescence; inhibition, % at 10.9 µM; actives 0.56% (n = 290,000); AID 1800;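 active = inhibition above the mean of all tested compounds plus 3 SD, set per campaign, cut at about 35% in these data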;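 also: 0% = DMSO wells and 100% = thioflavine S control wells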
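Material: hepatitis C virus NS3 helicase domain fragment enzyme; measured by: Cy5 fluorescence, 0 and 60 min reads; control set: DMSO and thioflavine S; incubation: 60 min unwinding reaction at 25 °C after ATP addition; read-out basis: % inhibition from 60/0 min fluorescence ratio, DMSO 0%, thioflavine S 100%; repeats: singlicate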
MEKK3 PB1 HTS – raises or lowers MEK5 binding to the human MEKK3 PB1 domain | Q99759 | bead-based flow cytometry, Alexa488-MEK5 binding to MEKK3; actives lie on both sides; 0 = blocked by unlabeled MEK5, 100 = vehicle | binding response (% of control), % at 10 µM | actives 1.4% (n = 290,000);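 active = binding response more than 3 SD above or below the average of its plate-row segment, actives on both sides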;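 also: Alexa488 bead fluorescence after subtracting the streptavidin-only scavenger bead signal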
Target sequence (Q99759 whole entry, looked up, the tested form may be a part): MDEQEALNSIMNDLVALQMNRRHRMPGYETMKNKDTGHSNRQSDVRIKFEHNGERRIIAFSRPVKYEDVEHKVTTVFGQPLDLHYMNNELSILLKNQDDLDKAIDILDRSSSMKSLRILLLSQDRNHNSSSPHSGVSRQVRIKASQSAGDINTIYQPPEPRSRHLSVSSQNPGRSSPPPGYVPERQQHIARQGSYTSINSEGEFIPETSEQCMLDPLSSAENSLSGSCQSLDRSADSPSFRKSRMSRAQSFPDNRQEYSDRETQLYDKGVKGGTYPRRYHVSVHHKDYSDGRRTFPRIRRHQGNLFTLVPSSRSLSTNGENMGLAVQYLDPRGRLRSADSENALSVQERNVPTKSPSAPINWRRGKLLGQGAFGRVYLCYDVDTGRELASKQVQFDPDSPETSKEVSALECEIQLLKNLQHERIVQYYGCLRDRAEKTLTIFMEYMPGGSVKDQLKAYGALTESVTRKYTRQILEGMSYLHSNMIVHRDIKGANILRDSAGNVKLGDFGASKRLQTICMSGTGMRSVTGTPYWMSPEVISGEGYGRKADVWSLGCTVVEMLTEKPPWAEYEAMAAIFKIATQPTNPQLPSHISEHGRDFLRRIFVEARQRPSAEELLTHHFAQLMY
T cruzi repl – blocks replication of Trypanosoma cruzi; T. cruzi beta-gal in NIH3T3, luminescence, 90 h; inhibition, % (concentration not given with the values); actives 1.4% (n = 300,000); AID 1885;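 active = mean inhibition across valid replicates above about 55%, limit read from the data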;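 also: signal also drops with host cell toxicity which is not excluded here; 0% = plate median of DMSO wells and 100% = zero luminescence signal; higher percent means less beta-gal luminescence so fewer parasites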
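Material: NIH/3T3 host cells with β-galactosidase reporter T. cruzi; Input: 5,000 host fibroblasts per well; Medium: DMEM, 2% fetal bovine serum; Compound: 50 nL DMSO compound solution per well; Schedule: 3 h host attachment, then at least 90 h co-culture; Detection: luminescent β-galactosidase signal after 60 min lysis.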
DNA FID counter – fluorescent intercalator displacement, NS3 helicase counter-screen. actives 0.17% (n = 290,000). inhibition, % at 7.9 µM. AID 1845. DNA fluorescent intercalator displacement, fluorescence; in the data active = inhibition above about 37%;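 also: 0% = vehicle and 100% = reference compound; higher means more ethidium bromide displaced from hairpin DNA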
MEKK2wt confirm – raises or lowers MEK5 binding to wildtype human MEKK2, retest; binding response (% of control), % at 10 µM; bead flow cytometry, Alexa488-MEK5 binding to MEKK2 WT; actives lie on both sides; actives 2.4% (n = 5,900); shares compounds with MEKK3 PB1 HTS; in the data active = binding response below about 16% or above about 210%; inactive = in between
MEKK2mut confirm – signal of MEK5 binding to mutant human MEKK2, retest | shares compounds with MEKK3 PB1 HTS | bead flow cytometry, Alexa488-MEK5 binding to MEKK2 mutant | percent response, % at 10 µM | actives 2% (n = 5,900) | AID 1893; in the data active = percent response mostly above about 71%, no sharp cut-off; inactive = mostly below about 38%;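 also: higher means compound restores mutant binding toward wildtype level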
MEKK3-MEK5 inh – confirmation of inhibitors of MEK5 binding to human MEKK3 | shares compounds with MEKK3 PB1 HTS | actives 1.8% (n = 5,900) | binding response (% of control), % at 10 µM | bead flow cytometry, Alexa488-MEK5 binding to MEKK3; active compounds read low;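 active = binding response below 72% of control, or above a set upper limit, though filed actives all read lower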;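 also: 100% = DMSO only wells and 0% = binding blocked by excess unlabeled MEK5; lower values mean stronger disruption of MEK5 binding to MEKK3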
* hit, by the source's call; · = no result given; [ ] = remark or other dose.

SMILES	MEKK2wt PB1 HTS	MEKK2mut PB1 HTS	HCV NS3 hel inh	MEKK3 PB1 HTS	T cruzi repl	DNA FID counter	MEKK2wt confirm	MEKK2mut confirm	MEKK3-MEK5 inh
Cc1ccc(C(=O)NCCN2C3=NC[C@@H](Cc4ccccc4)N3C[C@H]2Cc2ccc(O)cc2)cc1Br	185*	52*	-58	107	37	22	200	56	113
O=C(CN1CCOCC1)NNc1c2ccccc2nc2ccccc12	37*[inhibitor]	-9	16	40*[inhibitor]	3	14	103	-3	105
CC(=O)c1ccc(Oc2ccc(C(C)=O)cc2)cc1	104	2	2	104	-12	-6	·	·	·
CCn1cnc2c1c(=O)n(CC(=O)OC(C)C(N)=O)c(=O)n2Cc1ccccc1 (stereo not drawn)	97	-4	-12	100	-4	-12	·	·	·
O=C(Nc1ccccc1)N1CCN(c2cccc(C(F)(F)F)c2)CC1	97	-3	-11	91	-27	-13	·	·	·
Cn1c(CC(=O)Nc2ccccc2)c(Sc2ccccc2)c2ccccc21	121	2	9	139*	29	-1	108	-6	104
O=C(NC(N1CCOCC1)C(Cl)(Cl)Cl)c1ccccc1Cl (stereo not drawn)	55*[inhibitor]	-6	2	84	-10	3	106	8	107
CCOC(=O)CSc1cc(=O)n(CC)c2ccccc12	123	8	-7	129*	-3	-12	100	3	103
CN(C)S(=O)(=O)c1cccc(NC(=S)NN=C(Cc2ccccc2)Cc2ccccc2)c1	93	-2	-4	91	-2	-4	·	·	·
CCN(CC)CCCNC(=O)c1cc2c(-c3ccc(Cl)cc3)nn(C)c2s1	218*	29*	-76	122*	42	35	154	26	104
CCC(C)[C@H](N)c1cn([C@@H](Cc2cc3ccccc3[nH]2)C(=O)N2CCNCC2)nn1 (stereo partly drawn)	151*	34	-26	92	-4	20	147	45	111
COc1ccc(-c2nc(CN3CCN(c4cc(C)nc(C)c4)CC3)c(C)o2)c2ccccc12	158*	-6	-62	107	36	25	161	26	106
Cc1nc(SCC(=O)Nc2nc3ccccc3s2)c(C#N)c(C)c1C	97	-2	1	96	22	-7	·	·	·
Cc1ccc(NC(=O)/C(=C/c2cccc([N+](=O)[O-])c2)NC(=O)C2CCCCC2)c(C)c1	2.0*[inhibitor]	-21	-4	1.0*[inhibitor]	2	-1	107	3	103
CC1CC2=C(C(=O)O1)C(c1ccccc1)Nc1ccccc1N2 (stereo not drawn)	98	-1	1	79	-3	1	·	·	·
COc1ccc(S(=O)(=O)N(C)C)cc1NC(=O)c1ccc(OCC(=O)N2CCOCC2)c(OC)c1	·	·	·	·	-2	·	·	·	·
COc1ccc(NC(=O)CCC(=O)N2CCCC2)c([N+](=O)[O-])c1	97	0	2	100	-2	2	·	·	·
OCC[C@@H]1C[C@H](O)[C@@H](O)[C@@]2(CCCCO2)O1	102	3	·	105	4	·	·	·	·
Brc1ccc(Nc2ncnc3[nH]ncc23)cc1	68	-30	-2	73*[inhibitor]	-11	-1	101	2	101
CN(C)NC(=O)c1ccc([N+](=O)[O-])s1	103	5	-2	102	22	0	·	·	·
Cc1cc2c(SCC(=O)NC3CCCC3)ncnc2s1	95	0	9	100	-4	-18	·	·	·
CCN(CC)CCNC(=O)c1ccc(NC(=O)c2cn(-c3ccccc3)nc2-c2cccs2)cc1	212*	49	-53	107	46	29	212*	53	108
COc1cc(C(=O)OCC(=O)NC2CCCCCC2)ccc1OCC(C)C	·	·	·	·	0	·	·	·	·
COc1ccc(OCC(=O)Nc2cc3c(cc2C(=O)O)OCCCO3)cc1	95	7	25	99	1	-29	·	·	·
Cc1cc(NCCCN(C)C)n2nc(-c3cccs3)cc2n1	107	26*	-1	112	16	18	107	-2	104
SMILES	MEKK2wt PB1 HTS	MEKK2mut PB1 HTS	HCV NS3 hel inh	MEKK3 PB1 HTS	T cruzi repl	DNA FID counter	MEKK2wt confirm	MEKK2mut confirm	MEKK3-MEK5 inh
Cc1ccc(CNC(=O)c2ccc(N3CCC4(CC3)CC(c3ccccc3)=NO4)c(NC(=O)c3ccc(Cl)c([N+](=O)[O-])c3)c2)cc1	·	·	·	·	26	·	·	·	·
FC(F)(F)c1nnc2ccc(N3CCCC3)nn12	108	5	7	103	1	-4	·	·	·
CC(C)c1ccc(C2C3CSCC=C3C(C#N)=C(N)C2(C#N)C#N)cc1 (stereo not drawn)	1.0*[inhibitor]	-21	8	1.0*[inhibitor]	11	-21	88	-2	98
CCc1ccc(NC(=O)CSc2nnc(CNC(=O)c3c(F)cccc3Cl)o2)cc1	3.0*[inhibitor]	-24	3	3.0*[inhibitor]	-2	-10	104	3	101
C[C@@H](CN1C2=NC[C@H](Cc3ccc(O)cc3)N2C[C@H]1Cc1ccc(O)cc1)NC(=O)CCC1CCCCC1	141*	27	-46	105	-7	12	129	11	101
C/C(=N\NC(=O)c1cccc(S(=O)(=O)N2CCOCC2)c1)c1ccc(OCC(=O)N(C)C)cc1	·	·	·	·	-6	·	·	·	·
O=C(CCn1nc(-c2ccc(Cl)cc2)ccc1=O)NCCCN1CCCCCC1	193*	50*	-14	110	2	15	191	47	109
Cc1ccc(-c2nc3ccccc3s2)cc1NC(=O)c1ccc2c(c1)OCO2	-2.0*[inhibitor]	-21	-9	1.0*[inhibitor]	-2	-1	102	0	106
COc1cccc(C(=O)NC(=S)Nc2ccc(Cl)cc2C(=O)O)c1	130	25	10	131*	-10	-18	100	3	103
Cc1sc(N/N=C/c2ccco2)nc1-c1ccccc1	98	-1	23	131*	25	-9	106	5	103
COC(=O)C1CCN(C(=O)CC(NC(=O)C(F)(F)F)c2cccs2)CC1 (stereo not drawn)	101	-1	2	98	0	-5	·	·	·

Source: PubChem
